# Laboratory results published in ChEMBL document CHEMBL5661979, “Pharmacological inhibition of BMK1 suppresses tumor growth through promyelocytic leukemia protein” (Cancer Cell, 2010).
# Experiments:
# [1] = target: Cyclin-dependent kinase 9 (Homo sapiens, UniProt P50750); assay: Inhibition of CDK9 in human HeLa cells lysate pre incubated for 15 mins followed by ATP acyl phosphate probe addition and measured after 10 mins by LC-MS/MS analysis; assay type: subcellular
# In short: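 KiNativ profiling in HeLa lysate (5 mg/mL total protein). Lysate incubated 15 min with inhibitor at 50, 10, 2, 0.8 or 0 μM. ATP or ADP acylphosphate probe then added (5 μM final) and reacted 10 min. Reaction stopped with urea and analysed by targeted MS, using up to four fragment ions per kinase peptide-probe conjugate. % inhibition taken against untreated lysate. Run in duplicate.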
# [2] = target: Mixed lineage kinase domain-like protein (Homo sapiens, UniProt Q8NB16); assay: Inhibition of MLKL in human HeLa cells lysate pre incubated for 15 mins followed by ATP acyl phosphate probe addition and measured after 10 mins by LC-MS/MS analysis; assay type: subcellular
# [3] = target: Serine/threonine-protein kinase 38 (Homo sapiens, UniProt Q15208); assay: Inhibition of NDR1 in human HeLa cells lysate pre incubated for 15 mins followed by ATP acyl phosphate probe addition and measured after 10 mins by LC-MS/MS analysis; assay type: subcellular
# Chain of Serine/threonine-protein kinase 38 (Q15208 whole entry): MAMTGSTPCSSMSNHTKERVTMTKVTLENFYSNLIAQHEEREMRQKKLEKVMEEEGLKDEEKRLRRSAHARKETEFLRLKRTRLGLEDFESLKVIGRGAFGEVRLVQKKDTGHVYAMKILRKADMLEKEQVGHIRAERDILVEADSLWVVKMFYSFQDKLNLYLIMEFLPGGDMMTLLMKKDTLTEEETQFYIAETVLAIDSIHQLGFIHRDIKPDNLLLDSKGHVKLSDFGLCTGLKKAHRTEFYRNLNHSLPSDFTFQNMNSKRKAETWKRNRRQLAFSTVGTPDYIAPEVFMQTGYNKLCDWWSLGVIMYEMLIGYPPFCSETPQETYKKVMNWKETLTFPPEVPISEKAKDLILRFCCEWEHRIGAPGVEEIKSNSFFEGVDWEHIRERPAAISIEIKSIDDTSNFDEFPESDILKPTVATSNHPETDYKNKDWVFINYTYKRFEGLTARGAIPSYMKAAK
# [4] = target: Eukaryotic translation initiation factor 2-alpha kinase 3 (Homo sapiens, UniProt Q9NZJ5); assay: Inhibition of PEK in human HeLa cells lysate pre incubated for 15 mins followed by ATP acyl phosphate probe addition and measured after 10 mins by LC-MS/MS analysis; assay type: subcellular
# Chain of Eukaryotic translation initiation factor 2-alpha kinase 3 (Q9NZJ5 whole entry): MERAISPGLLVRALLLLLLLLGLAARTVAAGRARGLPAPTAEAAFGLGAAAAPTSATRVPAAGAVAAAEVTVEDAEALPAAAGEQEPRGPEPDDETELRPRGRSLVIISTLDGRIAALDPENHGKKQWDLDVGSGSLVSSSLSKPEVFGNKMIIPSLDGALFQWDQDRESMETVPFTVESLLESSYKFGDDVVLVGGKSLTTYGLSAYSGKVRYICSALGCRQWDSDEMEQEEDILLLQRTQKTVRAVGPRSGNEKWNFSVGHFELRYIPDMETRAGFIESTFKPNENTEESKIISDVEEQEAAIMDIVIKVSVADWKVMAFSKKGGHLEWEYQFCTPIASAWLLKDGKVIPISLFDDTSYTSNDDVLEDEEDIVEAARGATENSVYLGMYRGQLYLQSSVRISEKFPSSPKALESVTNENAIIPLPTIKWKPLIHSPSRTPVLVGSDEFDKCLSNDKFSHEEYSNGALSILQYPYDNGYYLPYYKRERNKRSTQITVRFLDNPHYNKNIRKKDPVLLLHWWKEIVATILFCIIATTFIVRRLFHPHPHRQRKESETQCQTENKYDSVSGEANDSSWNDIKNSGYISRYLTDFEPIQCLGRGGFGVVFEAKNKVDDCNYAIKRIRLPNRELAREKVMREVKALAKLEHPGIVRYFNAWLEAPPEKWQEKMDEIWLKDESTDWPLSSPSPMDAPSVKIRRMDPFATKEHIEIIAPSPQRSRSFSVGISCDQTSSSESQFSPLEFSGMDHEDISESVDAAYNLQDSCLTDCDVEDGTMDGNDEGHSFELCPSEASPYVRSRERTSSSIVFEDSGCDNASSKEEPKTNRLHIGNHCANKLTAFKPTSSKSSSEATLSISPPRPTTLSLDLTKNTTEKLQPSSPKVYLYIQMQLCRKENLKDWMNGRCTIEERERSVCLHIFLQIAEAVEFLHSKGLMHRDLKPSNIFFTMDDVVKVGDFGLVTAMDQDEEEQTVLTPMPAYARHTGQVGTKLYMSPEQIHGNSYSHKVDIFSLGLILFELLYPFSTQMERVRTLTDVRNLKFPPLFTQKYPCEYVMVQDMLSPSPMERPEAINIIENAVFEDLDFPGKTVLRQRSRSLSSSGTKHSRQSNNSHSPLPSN
# [5] = target: Serine/threonine-protein kinase PRP4 homolog (Homo sapiens, UniProt Q13523); assay: Inhibition of PRP4 in human HeLa cells lysate pre incubated for 15 mins followed by ATP acyl phosphate probe addition and measured after 10 mins by LC-MS/MS analysis; assay type: subcellular
# [6] = target: Dual specificity mitogen-activated protein kinase kinase; MEK1/2 (Homo sapiens, UniProt P36507+Q02750); assay: Inhibition of MAP2K1/MAP2K2 in human HeLa cells lysate pre incubated for 15 mins followed by ADP acyl phosphate probe addition and measured after 10 mins by LC-MS/MS analysis; assay type: subcellular
# [7] = target: Mitogen-activated protein kinase kinase kinase 1 (Homo sapiens, UniProt Q13233); assay: Inhibition of MAP3K1 in human HeLa cells lysate at 50 uM pre incubated for 15 mins followed by ADP acyl phosphate probe addition and measured after 10 mins by LC-MS/MS analysis relative to control; assay type: subcellular; conditions: time 25.0 min
# [8] = test system: Serine/threonine-protein kinase PLK1 (Homo sapiens), P53350 [UNDEFINED MUTATION]; assay: Inhibition of PLK1 splice variant in human HeLa cells lysate at 10 uM pre incubated for 15 mins followed by ADP acyl phosphate probe addition and measured after 10 mins by LC-MS/MS analysis relative to control; assay type: subcellular; conditions: time 25.0 min
# Chain of Serine/threonine-protein kinase PLK1 (Homo sapiens), P53350 [UNDEFINED MUTATION] (P53350 whole entry, looked up, stated change not applied, canonical isoform): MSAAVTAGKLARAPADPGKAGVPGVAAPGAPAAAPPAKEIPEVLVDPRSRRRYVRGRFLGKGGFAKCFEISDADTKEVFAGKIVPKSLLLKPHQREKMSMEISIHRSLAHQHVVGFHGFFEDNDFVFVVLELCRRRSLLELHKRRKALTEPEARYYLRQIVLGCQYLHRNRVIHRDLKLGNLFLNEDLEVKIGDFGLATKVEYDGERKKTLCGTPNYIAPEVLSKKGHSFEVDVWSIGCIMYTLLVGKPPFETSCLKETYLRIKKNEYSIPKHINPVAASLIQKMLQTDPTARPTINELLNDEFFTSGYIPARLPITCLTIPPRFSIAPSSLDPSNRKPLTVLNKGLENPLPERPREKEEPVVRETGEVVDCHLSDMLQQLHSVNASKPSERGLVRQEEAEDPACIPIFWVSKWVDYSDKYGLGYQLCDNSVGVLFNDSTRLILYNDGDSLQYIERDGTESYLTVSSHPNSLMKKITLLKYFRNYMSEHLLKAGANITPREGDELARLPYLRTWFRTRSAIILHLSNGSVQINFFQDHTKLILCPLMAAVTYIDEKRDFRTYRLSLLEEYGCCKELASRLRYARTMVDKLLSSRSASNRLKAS
# [9] = target: MAP/microtubule affinity-regulating kinase 3 (Homo sapiens, UniProt P27448); assay: Inhibition of MARK3 in human HeLa cells lysate at 10 uM pre incubated for 15 mins followed by ADP acyl phosphate probe addition and measured after 10 mins by LC-MS/MS analysis relative to control; assay type: subcellular; conditions: time 25.0 min
# Chain of MAP/microtubule affinity-regulating kinase 3 (P27448 whole entry, looked up): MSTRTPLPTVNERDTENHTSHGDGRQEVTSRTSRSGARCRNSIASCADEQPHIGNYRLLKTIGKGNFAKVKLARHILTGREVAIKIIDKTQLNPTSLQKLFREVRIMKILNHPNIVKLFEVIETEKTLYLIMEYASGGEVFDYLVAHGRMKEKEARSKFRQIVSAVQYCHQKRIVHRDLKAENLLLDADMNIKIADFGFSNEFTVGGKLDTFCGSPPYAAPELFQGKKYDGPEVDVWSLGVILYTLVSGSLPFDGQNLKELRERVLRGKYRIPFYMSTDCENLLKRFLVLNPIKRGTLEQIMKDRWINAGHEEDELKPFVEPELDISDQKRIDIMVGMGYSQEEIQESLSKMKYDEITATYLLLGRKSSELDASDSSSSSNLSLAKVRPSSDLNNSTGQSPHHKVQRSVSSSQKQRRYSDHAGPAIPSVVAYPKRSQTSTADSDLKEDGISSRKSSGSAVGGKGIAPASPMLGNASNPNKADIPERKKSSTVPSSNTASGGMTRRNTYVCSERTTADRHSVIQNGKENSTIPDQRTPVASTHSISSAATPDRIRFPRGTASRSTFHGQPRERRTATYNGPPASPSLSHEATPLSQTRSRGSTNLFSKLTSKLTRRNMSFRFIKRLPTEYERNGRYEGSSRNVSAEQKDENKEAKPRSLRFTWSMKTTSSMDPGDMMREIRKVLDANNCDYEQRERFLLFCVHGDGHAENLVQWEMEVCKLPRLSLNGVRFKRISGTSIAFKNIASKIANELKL
# [10] = Inhibition of PCTAIRE2/3 in human HeLa cells lysate at 2 uM pre incubated for 15 mins followed by ADP acyl phosphate probe addition and measured after 10 mins by LC-MS/MS analysis relative to control; conditions: 25 min, condition cancer
# [11] = target: p38 delta/gamma (Homo sapiens) (UniProt O15264+P53778); assay: Inhibition of p38d/p38g in human HeLa cells lysate at 50 uM pre incubated for 15 mins followed by ATP acyl phosphate probe addition and measured after 10 mins by LC-MS/MS analysis relative to control; assay type: subcellular; conditions: time 25.0 min
# [12] = target: Serine/threonine-protein kinase MRCK beta (Homo sapiens, UniProt Q9Y5S2); assay: Inhibition of MRCKB in human HeLa cells lysate at 50 uM pre incubated for 15 mins followed by ATP acyl phosphate probe addition and measured after 10 mins by LC-MS/MS analysis relative to control; assay type: subcellular; conditions: time 25.0 min
# Chain of Serine/threonine-protein kinase MRCK beta (Q9Y5S2 whole entry): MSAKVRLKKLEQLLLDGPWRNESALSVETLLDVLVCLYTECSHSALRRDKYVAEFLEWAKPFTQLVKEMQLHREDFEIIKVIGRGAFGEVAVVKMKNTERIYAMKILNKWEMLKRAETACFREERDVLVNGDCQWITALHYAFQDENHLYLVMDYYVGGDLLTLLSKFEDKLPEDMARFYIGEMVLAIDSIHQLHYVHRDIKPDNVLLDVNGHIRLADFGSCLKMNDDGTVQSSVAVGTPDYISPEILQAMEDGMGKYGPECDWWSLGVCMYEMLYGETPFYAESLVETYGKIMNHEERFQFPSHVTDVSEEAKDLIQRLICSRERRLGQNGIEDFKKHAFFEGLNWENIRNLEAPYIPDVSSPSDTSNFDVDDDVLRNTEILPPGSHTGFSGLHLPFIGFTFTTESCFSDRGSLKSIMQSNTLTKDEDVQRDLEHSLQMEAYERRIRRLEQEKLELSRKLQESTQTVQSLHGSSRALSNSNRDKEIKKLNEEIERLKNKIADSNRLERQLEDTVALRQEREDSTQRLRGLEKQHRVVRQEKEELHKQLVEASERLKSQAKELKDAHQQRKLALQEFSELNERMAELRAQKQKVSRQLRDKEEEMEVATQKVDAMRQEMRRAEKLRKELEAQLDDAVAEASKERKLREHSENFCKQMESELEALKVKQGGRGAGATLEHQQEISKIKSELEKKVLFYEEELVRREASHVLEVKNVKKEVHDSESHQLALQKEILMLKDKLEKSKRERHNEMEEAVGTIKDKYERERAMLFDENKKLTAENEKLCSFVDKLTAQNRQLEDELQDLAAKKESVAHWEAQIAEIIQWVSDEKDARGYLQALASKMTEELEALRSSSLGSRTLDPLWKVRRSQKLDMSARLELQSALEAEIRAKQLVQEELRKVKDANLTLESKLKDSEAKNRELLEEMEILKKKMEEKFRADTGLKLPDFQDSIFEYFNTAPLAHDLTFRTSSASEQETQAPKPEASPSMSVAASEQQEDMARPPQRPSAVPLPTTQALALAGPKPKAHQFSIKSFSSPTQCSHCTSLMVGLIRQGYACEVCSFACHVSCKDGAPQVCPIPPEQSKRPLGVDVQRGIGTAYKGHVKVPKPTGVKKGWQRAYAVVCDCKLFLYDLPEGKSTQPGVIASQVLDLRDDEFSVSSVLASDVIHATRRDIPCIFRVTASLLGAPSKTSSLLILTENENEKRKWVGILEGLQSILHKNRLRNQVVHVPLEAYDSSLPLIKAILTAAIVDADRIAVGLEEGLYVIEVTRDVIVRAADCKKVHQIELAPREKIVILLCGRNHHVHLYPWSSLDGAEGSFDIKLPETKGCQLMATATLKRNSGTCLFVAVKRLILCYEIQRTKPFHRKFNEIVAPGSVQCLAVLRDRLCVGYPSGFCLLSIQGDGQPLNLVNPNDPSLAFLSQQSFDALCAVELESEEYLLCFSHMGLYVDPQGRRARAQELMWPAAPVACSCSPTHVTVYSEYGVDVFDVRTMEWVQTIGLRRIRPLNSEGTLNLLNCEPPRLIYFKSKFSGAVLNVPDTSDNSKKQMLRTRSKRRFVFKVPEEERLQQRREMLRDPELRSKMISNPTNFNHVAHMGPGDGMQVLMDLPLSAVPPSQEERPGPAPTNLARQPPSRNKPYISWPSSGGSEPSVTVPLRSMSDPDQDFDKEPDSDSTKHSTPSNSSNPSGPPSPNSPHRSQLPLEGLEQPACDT
# [13] = target: T1, Aurora kinase A (Homo sapiens) (UniProt O14965); assay: Inhibition of AurA in human HeLa cells lysate at 10 uM pre incubated for 15 mins followed by ATP acyl phosphate probe addition and measured after 10 mins by LC-MS/MS analysis relative to control; assay type: subcellular; conditions: time 25.0 min
# T1 sequence (whole entry): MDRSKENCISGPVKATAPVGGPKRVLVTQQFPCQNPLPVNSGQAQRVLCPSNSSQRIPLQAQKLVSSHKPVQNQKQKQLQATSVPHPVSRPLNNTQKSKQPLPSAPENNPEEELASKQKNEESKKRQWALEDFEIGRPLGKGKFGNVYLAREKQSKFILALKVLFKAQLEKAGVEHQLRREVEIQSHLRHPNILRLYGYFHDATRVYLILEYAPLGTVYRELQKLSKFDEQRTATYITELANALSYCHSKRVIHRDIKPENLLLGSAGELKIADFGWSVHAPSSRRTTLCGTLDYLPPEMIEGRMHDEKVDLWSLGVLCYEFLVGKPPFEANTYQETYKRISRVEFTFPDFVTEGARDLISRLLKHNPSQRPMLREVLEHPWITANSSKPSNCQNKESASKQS
# In short: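 KiNativ-type profiling in HeLa lysate (5 mg/mL total protein). Lysate preincubated 15 min with inhibitor at 50, 10, 2, 0.8 or 0 μM, then ATP or ADP acylphosphate probe added (5 μM final) for 10 min. Reaction stopped with urea and analysed by targeted MS, using up to four fragment ions per kinase peptide-probe conjugate. % inhibition calculated against untreated lysate. Duplicate reactions.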
# [14] = Inhibition of MAP3K5/MAP3K6/MAP3K15 in human HeLa cells lysate at 10 uM pre incubated for 15 mins followed by ATP acyl phosphate probe addition and measured after 10 mins by LC-MS/MS analysis relative to control; conditions: 25 min, condition cancer
# [15] = target: T2, EKC/KEOPS complex subunit TP53RK (Homo sapiens) (UniProt Q96S44); assay: Inhibition of PRPK in human HeLa cells lysate at 10 uM pre incubated for 15 mins followed by ATP acyl phosphate probe addition and measured after 10 mins by LC-MS/MS analysis relative to control; assay type: subcellular; conditions: time 25.0 min
# T2 sequence (whole entry): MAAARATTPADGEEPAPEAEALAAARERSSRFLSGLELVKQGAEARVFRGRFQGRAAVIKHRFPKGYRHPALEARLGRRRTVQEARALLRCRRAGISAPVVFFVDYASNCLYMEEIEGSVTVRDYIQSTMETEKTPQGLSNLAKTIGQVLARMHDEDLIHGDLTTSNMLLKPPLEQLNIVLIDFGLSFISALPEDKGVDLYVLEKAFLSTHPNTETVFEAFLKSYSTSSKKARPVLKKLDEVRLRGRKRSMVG
# [16] = target: Microtubule-associated serine/threonine-protein kinase 3 (Homo sapiens, UniProt O60307); assay: Inhibition of MAST3 in human HeLa cells lysate at 2 uM pre incubated for 15 mins followed by ATP acyl phosphate probe addition and measured after 10 mins by LC-MS/MS analysis relative to control; assay type: subcellular; conditions: time 25.0 min
# [17] = Toxicity in C57Bl/6 mouse assessed as effect on urea nitrogen level at 50 mg/kg, ip for 14 days (reference value: 22 mg/dl); assay type: organism-based; conditions: in vivo, 336 h, time 14 day
# Chain of Cyclin-dependent kinase 9 (P50750 whole entry, the tested form may be a part): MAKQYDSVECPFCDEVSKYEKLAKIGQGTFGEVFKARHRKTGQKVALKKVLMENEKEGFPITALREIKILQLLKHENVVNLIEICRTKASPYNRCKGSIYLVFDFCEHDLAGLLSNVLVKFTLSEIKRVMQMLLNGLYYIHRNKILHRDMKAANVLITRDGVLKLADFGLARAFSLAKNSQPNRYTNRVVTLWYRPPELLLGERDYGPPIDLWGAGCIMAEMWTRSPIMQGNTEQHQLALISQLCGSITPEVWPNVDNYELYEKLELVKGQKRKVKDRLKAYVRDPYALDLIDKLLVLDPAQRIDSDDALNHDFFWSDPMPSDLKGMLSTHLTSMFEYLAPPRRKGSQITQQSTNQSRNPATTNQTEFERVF
smiles,measurement,setting,value
CCOc1cc(N2CCC(O)CC2)ccc1Nc1ncc2c(n1)N(C)c1ccccc1C(=O)N2C,IC50,[1],> 50 µM
same,IC50,[2],> 50 µM
same,IC50,[3],> 50 µM
same,IC50,[4],> 50 µM
same,IC50,[5],> 50 µM
same,IC50,[6],> 50 µM
same,inhibition,[7],14.1%
same,inhibition,[8],0.8%
same,inhibition,[9],4.8%
same,inhibition at 2 µM,[10],10.1%
same,inhibition,[11],37.2%
same,inhibition,[12],-5%
same,inhibition,[13],2.3%
same,inhibition at 10 µM,[14],1.4%
same,inhibition,[15],-9.7%
same,inhibition,[16],2%
same,Activity,[17],31 mg/dL
